KCNK3 inh: human KCNK3 channel inhibition, primary screen. CHO-KCNK3 thallium flux, FluxOR fluorescence; stronger effect = lower value. B-score at 10 µM. 340,000 tested, 0.84% active. AID 602410;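 active means B-score under library mean minus 4 SD, starting fluorescence ratio at most library mean plus 5 SD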;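 further: more negative B-score means stronger inhibition of thallium flux through KCNK3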
KCNQ1 block: blocks the human KCNQ1 potassium channel | P51787 | AID 2642 | B-score at 10 µM | 310,000 tested, 1.3% active | CHO-K1 KCNQ1, FluxOR thallium flux fluorescence; stronger effect = higher value;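 active means compounds whose thallium flux B-score, printed positive for inhibition, exceeds three library SD while starting fluorescence stays within three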;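 further: channel opened by potassium depolarization with thallium stimulus after 20 min compound exposure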
KCNK9 block: inhibitors of human KCNK9 two-pore domain potassium channel; Q9NPC2; HEK293 KCNK9, FluxOR thallium flux fluorescence; stronger effect = lower value; B-score at 10 µM; 310,000 tested, 1.2% active; AID 488922;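 active means ratio B-score over 3 SD below the library mean, with starting fluorescence within 5 SD of its mean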;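 further: negative B-score means less thallium flux so channel inhibition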
KCNQ1 pot: potentiates or activates the human KCNQ1 potassium channel; AID 2648; CHO-K1 KCNQ1, thallium flux FluxOR fluorescence; stronger effect = higher value; P51787; B-score at 10 µM; 310,000 tested, 0.35% active;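 active means fluorescence ratio B-score, a plate-corrected score, at least three library SD, with initial intensity B-score within 5 SD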
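Doses: Single concentration per compound, DMSO matched to controls | Test system: KCNQ1-transfected CHO-K1 cells | Timing: 90 min dye loading and 20 min compound exposure, both at room temperature | Measured by: Kinetic FluxOR thallium fluorescence, 10-s 1-Hz baseline, 110-s post-stimulus read | Medium: Assay buffer with matched DMSO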
KCC2 mod: modulators of human KCC2 chloride dependent transport | 190,000 tested, 2.2% active | KCC2 cells, thallium flux FluoZin-2 fluorescence | Q9H2X9 | B-score of Tl+ flux slope (higher = more flux/activation; lower = inhibition) at 10 µM;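 active means thallium flux slope and its plate-corrected score both differing from the plate sample mean at a set confidence after two filtering rounds, in either direction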;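 further: slope of fluorescence scaled to starting intensity during 10 to 20 s after thallium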
hERG protect: compounds protecting human hERG from proarrhythmic drug block. Q12809. CHO-hERG, FluxOR thallium flux, dofetilide IC70 present. activation (rescue from dofetilide block), less the hit threshold, % at 10 µM. 310,000 tested, 0.51% active. AID 1511;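 active means activation above the mean of controls blocked by dofetilide plus 5 SD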;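 further: thallium influx through hERG after potassium depolarization seen as dye fluorescence rise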
Target sequence (Q12809 whole entry, looked up): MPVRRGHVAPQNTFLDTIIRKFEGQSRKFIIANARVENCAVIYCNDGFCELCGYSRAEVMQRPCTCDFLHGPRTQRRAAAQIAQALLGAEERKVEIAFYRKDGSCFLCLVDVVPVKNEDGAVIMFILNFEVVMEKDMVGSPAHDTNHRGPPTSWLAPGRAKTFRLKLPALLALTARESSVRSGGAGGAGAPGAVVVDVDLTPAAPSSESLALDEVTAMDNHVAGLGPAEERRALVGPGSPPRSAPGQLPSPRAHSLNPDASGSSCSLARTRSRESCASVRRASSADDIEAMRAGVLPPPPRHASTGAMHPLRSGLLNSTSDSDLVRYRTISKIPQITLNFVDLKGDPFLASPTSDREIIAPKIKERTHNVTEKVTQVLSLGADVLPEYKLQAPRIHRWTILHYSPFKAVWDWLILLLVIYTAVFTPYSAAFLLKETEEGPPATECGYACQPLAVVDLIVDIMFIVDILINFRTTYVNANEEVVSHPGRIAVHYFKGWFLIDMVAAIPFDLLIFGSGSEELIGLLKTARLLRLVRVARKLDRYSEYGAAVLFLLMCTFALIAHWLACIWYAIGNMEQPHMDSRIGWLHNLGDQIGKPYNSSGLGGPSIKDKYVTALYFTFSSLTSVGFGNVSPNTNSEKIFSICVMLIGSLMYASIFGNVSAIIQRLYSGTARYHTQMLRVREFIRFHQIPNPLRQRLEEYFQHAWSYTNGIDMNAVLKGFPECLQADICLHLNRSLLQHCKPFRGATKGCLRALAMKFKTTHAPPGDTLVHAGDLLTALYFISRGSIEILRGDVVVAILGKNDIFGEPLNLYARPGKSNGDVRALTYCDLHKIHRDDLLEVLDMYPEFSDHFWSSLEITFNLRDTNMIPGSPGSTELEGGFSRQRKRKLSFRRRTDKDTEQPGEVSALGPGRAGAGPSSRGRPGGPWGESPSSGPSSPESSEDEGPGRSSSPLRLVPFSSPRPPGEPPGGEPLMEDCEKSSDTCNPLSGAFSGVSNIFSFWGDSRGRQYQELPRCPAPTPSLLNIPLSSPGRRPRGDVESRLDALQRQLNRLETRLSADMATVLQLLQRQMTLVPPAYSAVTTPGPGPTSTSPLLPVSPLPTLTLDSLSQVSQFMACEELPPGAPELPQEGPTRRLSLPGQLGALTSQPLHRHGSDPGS
KCNK3 confirm: human KCNK3 channel inhibition, confirmation assay; 2,400 tested, 99% active; shares compounds with KCNK3 inh; ratio percent of control, % at 10 µM; CHO-KCNK3 thallium flux, FluxOR fluorescence; 0% buffer, 100% carvedilol maximal block;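 active means ratio percent of control, averaged over triplicates, above buffer control mean plus 5 SD, cut at about 64% in these data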;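 further: ratio is the fluorescence rise from min to max over baseline after thallium stimulus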
KCNK3 uninduced: KCNK3 inhibitor counter-screen hit in non-induced cells; non-induced KCNK3 parental cells, FluxOR thallium flux; stronger effect = lower value; thallium flux ratio (lower = more inhibition) at 10 µM; 2,400 tested, 40% active; shares compounds with KCNK3 inh; AID 651747;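 active means thallium flux ratio, averaged over three wells, more than 5 SD below the buffer control mean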;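 further: host cells are CHO cells without KCNK3 induction; ratio is peak minus trough fluorescence over baseline then normalized to buffer controls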
* = called active by the depositor; i = inactive; · = not tested or not shown. A selection: hits, their analogues and other compounds. The true share with any hit is near 4.1%.

SMILES	KCNK3 inh	KCNQ1 block	KCNK9 block	KCNQ1 pot	KCC2 mod	hERG protect	KCNK3 confirm	KCNK3 uninduced
N#Cc1c(N2CCCCC2)nc(N)c2c(N)nc3c(c12)CC(c1ccccc1)O3 (stereo not drawn)	-9.5*	i	i	i	·	-8	119*	0.15*
O=C(Nc1ccc(S(=O)(=O)N2CCOCC2)cc1)c1cc(-c2cc(Cl)ccc2O)n[nH]1	-8.7*	i	i	i	0.22	-16	128*	0.13*
COc1ccc(OCC(=O)NNC(=O)C2CCCO2)cc1 (stereo not drawn)	i	i	i	i	-0.68	-5	·	·
CC(C)OCCCNC(=O)c1cn(C)c2ccc(S(=O)(=O)N(C)C3CCCCC3)cc2c1=O	-9.1*	i	i	i	·	-10	90*	0.14*
CS(=O)(=O)c1cccc(C(=O)Nc2ccc(S(=O)(=O)N3CCCCC3)cc2)c1	i	·	·	·	·	·	·	·
Cc1nnc(SCC(=O)N2c3ccccc3CC2C)s1 (stereo not drawn)	i	i	i	i	-0.078	-6	·	·
Cc1c(CCOC(=O)CC23CC4CC(CC(C4)C2)C3)sc[n+]1CC(=O)c1ccc(Br)cc1	-10*	6*	i	i	0.86	-33	119*	i
COc1cc(C)ccc1OCCOc1cc(C)ccc1Cl	-8.7*	i	i	i	0.91	-10	88*	i
O=C(NCCNC(=O)c1ccc(Cl)cc1Cl)c1cnccn1	i	i	i	i	·	-6	·	·
Cc1ccc(/C=N/NC(=O)c2nnn(-c3nonc3N)c2CN(C)c2ccccc2)s1	i	i	i	i	·	-12	·	·
COc1ccc(OC)c(C(=O)COC(=O)COc2ccccc2)c1	i	·	·	·	·	·	·	·
Cc1cc2[nH]c(=S)[nH]c2cc1C	i	i	i	i	0.17	-11	·	·
Cc1cccc2cc(CN(Cc3ccco3)C(=O)Nc3cccc(C#N)c3)c(Cl)nc12	-9.3*	6*	i	i	-0.64	-11	122*	0.14*
C/C(=N\NC(=O)C1(C)CC1(Br)Br)c1cccc(NC(=O)c2ccc(C)o2)c1 (stereo not drawn)	-9.6*	i	i	i	·	-14	108*	0.14*
CC(C)(C)NC(=O)CCc1nnc(Cc2c[nH]c3ccccc23)o1	i	i	i	i	-0.18	-7	·	·
CCn1c(=O)c2cc(C(=O)N(C)c3ccc(OC)cc3OC)sc2c2ccccc21	i	i	i	i	-2.1	-10	·	·
O=C(NNC(=O)c1ccccc1Br)c1ccccc1Cl	i	i	i	i	0.45	-6	·	·
O=C(Nc1cccc(-c2cn3c(n2)SCC3)c1)c1ccc2c(c1)OCO2	-11*	i	i	i	0.03	-24	104*	i
Cc1csc2ncnc(N3CCN(C(=O)Nc4ccc(OC(F)(F)F)cc4)CC3)c12	-9.7*	i	i	i	-1.2	-20	109*	0.16*
CCn1c(SCc2cccc(OC)c2)nc2ccccc2c1=O	-10*	i	i	i	·	-15	128*	0.13*
C(=NN=C(NN=Cc1cccs1)NN=Cc1cccs1)c1cccs1	-15*	·	·	·	·	·	123*	i
COc1ccc(Cl)c2sc(N3CCN(C(=O)c4ccco4)CC3)nc12	-10*	i	i	i	·	-18	86*	i
COc1ccc(C)cc1NC(=O)c1cccc(C(=O)Nc2cc(C)ccc2OC)c1	-11*	i	-8*	i	·	-7	106*	i
CCc1c(C)c(C#N)c2nc3ccccc3n2c1NC	i	i	i	i	·	-7	·	·
Cc1ccc(CSc2ccc(S(=O)(=O)N3CCCC3)cn2)cc1	i	·	·	·	·	·	·	·
SMILES	KCNK3 inh	KCNQ1 block	KCNK9 block	KCNQ1 pot	KCC2 mod	hERG protect	KCNK3 confirm	KCNK3 uninduced
Cc1cc(NC(=O)c2cccc3c2C(=O)N(C2CCCCC2)C3)ccc1Br	i	i	i	i	·	-5	·	·
CO/N=C/c1ccc(N2CCOCC2)c([N+](=O)[O-])c1	i	i	i	i	1.3	-14	·	·
Cc1noc(NS(=O)(=O)c2ccc(NC(=O)CCC3CCCCC3)cc2)c1C	i	i	i	i	-0.85	-11	·	·
CSc1cccc(NC(=O)/C=C/c2cccc(Cl)c2)c1	-11*	11*	i	i	-1.2	-13	128*	0.16*
O=C(OCc1nc(-c2ccccc2)oc1COC(=O)c1ccco1)c1ccco1	-9.1*	i	i	i	·	-3	102*	i
O=C(Nc1ccncc1)c1cc(-c2cccc(Br)c2)nc2ccccc12	i	i	i	i	·	-16	·	·
Fc1ccccc1C1c2cccn2CCN1C(=S)Nc1ccc(Br)cc1 (stereo not drawn)	-15*	7*	i	i	0.62	-17	132*	0.12*
CCOc1ccccc1/C=N/NC(=O)Cc1csc(Nc2cccc(C(F)(F)F)c2)n1	-8.7*	i	i	i	-0.048	-3	131*	0.15*
CNC(=O)c1sccc1-n1cccc1	i	i	i	i	1.1	-4	·	·
O=C(OCCOc1ccc(Br)cc1)c1ccc(Cl)nc1	-11*	i	i	i	0.39	-7	69*	i
Cc1ccc(OCC(O)Cn2c3ccccc3c3ccccc32)cc1 (stereo not drawn)	i	i	i	i	·	-5	·	·
Nc1c(C(=O)NC23CC4CC(CC(C4)C2)C3)sc2nc3c(c(C(F)(F)F)c12)CCC3	i	i	i	i	·	-16	·	·
O=C(Cn1ncc(Cl)c(Cl)c1=O)c1ccc(Cl)cc1	i	i	i	i	-1.4	-4	·	·
CCn1c(=O)c(C(=O)NCc2ccc(OC)cc2)c(O)c2ccccc21	i	i	i	i	0.27	-2	·	·
CC1CN(S(=O)(=O)c2cc(C(=O)N(CCc3ccccc3)Cc3ccccc3)ccc2Cl)CC(C)O1 (stereo not drawn)	-8.7*	i	i	i	·	-16	85*	i
CN1CCN(CCc2nc3cc(NC(=O)COc4ccc(Cl)cc4)ccc3n2C)CC1	i	i	i	i	·	-10	·	·
